Tests used:
[1] = system: Candida albicans; test: Antimicrobial activity against Candida albicans ATCC 90028 by CLSI method; assay type: functional
Summary of the method: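 C. albicans inoculum was made to the 0.5 McFarland standard in Sabouraud dextrose broth or RPMI 1640. Samples came from DMSO stocks serially diluted in saline, in duplicate, starting at a final 20 μg/mL. Plates were read at OD 630 nm before and after incubation. IC50 came from the % growth versus concentration plot; MIC was the lowest concentration with no visible growth. Included: growth, solvent and blank controls, plus amphotericin B.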

[2] = system: Cryptococcus neoformans; test: Antimicrobial activity against Cryptococcus neoformans ATCC 90113 by alamar blue assay; assay type: functional, organism-based
[3] = system: Aspergillus fumigatus; test: Antimicrobial activity against Aspergillus fumigatus ATCC 90906 by alamar blue assay; assay type: functional, organism-based
Summary of the method: (§1)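 Modified CLSI broth microdilution. DMSO stocks were serially diluted in saline and run in duplicate. Inoculum was set by the 0.5 McFarland standard in YM broth for MIC, or in RPMI-1640 + 5% Alamar Blue for IC50. The top final concentration was 20 μg/mL. Fluorescence (544ex/590em) was read before and after incubation. IC50 was taken from % growth versus concentration; MIC was read visually as no blue-to-pink change.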

[4] = system: Cryptococcus neoformans; test: Antimicrobial activity against Cryptococcus neoformans ATCC 90113 by CLSI method; assay type: functional
Summary of the method: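 C. neoformans in Sabouraud dextrose broth, inoculum per the 0.5 McFarland standard. Saline serial dilutions of DMSO samples were tested in duplicate, with a final top concentration of 20 μg/mL. OD 630 nm was read before and after incubation. IC50 was derived from % growth versus concentration. MIC was judged visually as the lowest concentration with no detectable growth. Amphotericin B served as the drug control.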

[5] = system: Aspergillus fumigatus; test: Antimicrobial activity against Aspergillus fumigatus ATCC 90906 by CLSI method; assay type: functional; summary of the method: as §1
[6] = system: Candida albicans; test: Antimicrobial activity against Candida albicans ATCC 90028 by alamar blue assay; assay type: functional, organism-based
[7] = system: Vero; test: Cytotoxicity against african green monkey Vero cells at 10 ug/ml after 48 hrs by neutral red assay; assay type: cell-based; settings: chlorocebus sabaeus
Summary of the method: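 VERO kidney cells were seeded at 25,000 cells/well and incubated 24 h. Samples were added up to 10 μg/mL and incubated a further 48 h. Viable cells were counted by neutral red uptake. IC50 came from growth-inhibition dose curves. Doxorubicin was the positive control and DMSO the vehicle control.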

[8] = system: Pichia kudriavzevii; test: Antimicrobial activity against Candida krusei ATCC 6258 by CLSI method; assay type: functional
Summary of the method: (§2)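 Modified CLSI microdilution. DMSO samples were serially diluted in saline and tested in duplicate against inoculum adjusted by the 0.5 McFarland standard. The final test range started at 20 μg/mL. Plates were read before and after incubation. IC50 came from % growth versus concentration; MIC was the lowest concentration without visible growth. Growth, solvent, blank and amphotericin B controls were on each plate.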

[9] = system: Nakaseomyces glabratus; test: Antimicrobial activity against Candida glabrata ATCC 90030 by CLSI method; assay type: functional; summary of the method: as §2
[10] = Selectivity index, ratio of TC50 for african green monkey Vero cells to IC50 for Cryptococcus neoformans ATCC 90113; assay type: toxicity, cell-based; settings: read-out: Selectivity Index
[11] = system: Pichia kudriavzevii; test: Antimicrobial activity against Candida krusei ATCC 6258 by alamar blue assay; assay type: functional, organism-based
[12] = system: Nakaseomyces glabratus; test: Antimicrobial activity against Candida glabrata ATCC 90030 by alamar blue assay; assay type: functional, organism-based

SMILES | MIC [1] | MIC [4] | MIC [5] | MIC [8] | MIC [9] | MFC [1] | IC50 [2] | IC50 [3] | MFC [4] | MFC [5] | IC50 [6] | Activity [7] | MFC [8] | MFC [9] | selectivity ratio [10] | IC50 [11] | IC50 [12]
Fc1ccc(Sc2cc3ccccc3[n+](CCCCCc3ccccc3)c2)cc1.[I-] | > 20 µg/mL | 20 µg/mL | 20 µg/mL |  |  | > 20 µg/mL | 15 µg/mL | 9 µg/mL | > 20 µg/mL | > 20 µg/mL | > 20 µg/mL | Non-toxic |  |  |  |  | 
FC(F)(F)c1cccc(Sc2cc3ccccc3[n+](CCCCCc3ccccc3)c2)c1.[I-] | > 20 µg/mL | 5 µg/mL | > 20 µg/mL |  |  | > 20 µg/mL | 2.1 µg/mL | 17 µg/mL | 10 µg/mL | > 20 µg/mL | 14 µg/mL | Non-toxic |  |  |  |  | 
Cc1ccccc1Sc1cc2ccccc2[n+](CCCCCc2ccccc2)c1.[I-] | > 20 µg/mL | 5 µg/mL | > 20 µg/mL |  |  | > 20 µg/mL | 4 µg/mL | > 20 µg/mL | 20 µg/mL | > 20 µg/mL | > 20 µg/mL | Non-toxic |  |  |  |  | 
N#Cc1ccc(Sc2cc3ccccc3[n+](CCCCCC3CCCCC3)c2)cc1.[I-] | 10 µg/mL | 1.3 µg/mL | 20 µg/mL | 5 µg/mL | 10 µg/mL | 20 µg/mL | 0.5 µg/mL | 19 µg/mL | 5 µg/mL | > 20 µg/mL | 6.2 µg/mL | Non-toxic | 10 µg/mL | 20 µg/mL | > 20 | 2.3 µg/mL | 6.3 µg/mL
Oc1cccc(Sc2cc3ccccc3[n+](CCCCCC3CCCCC3)c2)c1.[I-] | 10 µg/mL | 2.5 µg/mL | 20 µg/mL | 10 µg/mL | > 20 µg/mL | 20 µg/mL | 1.3 µg/mL | 10 µg/mL | 5 µg/mL | > 20 µg/mL | 3.5 µg/mL | Non-toxic | 20 µg/mL | > 20 µg/mL | > 7.7 | 5.1 µg/mL | > 20 µg/mL
Oc1ccc(Sc2cc3ccccc3[n+](CCCCCC3CCCCC3)c2)cc1.[I-] | 10 µg/mL | 1.3 µg/mL | 20 µg/mL | 5 µg/mL | > 20 µg/mL | 20 µg/mL | 0.7 µg/mL | 7.9 µg/mL | 2.5 µg/mL | > 20 µg/mL | 3.9 µg/mL | Non-toxic | 5 µg/mL | > 20 µg/mL | > 14 | 1.5 µg/mL | > 20 µg/mL
FC(F)(F)c1ccccc1Sc1cc2ccccc2[n+](CCCCCC2CCCCC2)c1.[I-] | 2.5 µg/mL | 0.6 µg/mL | 5 µg/mL | 1.3 µg/mL | 5 µg/mL | 2.5 µg/mL | 0.3 µg/mL | 1.8 µg/mL | 1.3 µg/mL | 5 µg/mL | 1.1 µg/mL | Non-toxic | 1.3 µg/mL | 10 µg/mL | > 33 | 1.1 µg/mL | 3 µg/mL
FC(F)(F)c1cccc(Sc2cc3ccccc3[n+](CCCCCC3CCCCC3)c2)c1.[I-] | 2.5 µg/mL | 0.6 µg/mL | 2.5 µg/mL | 2.5 µg/mL | 10 µg/mL | 5 µg/mL | 0.4 µg/mL | 2.2 µg/mL | 0.6 µg/mL | > 20 µg/mL | 1.3 µg/mL | Non-toxic | 2.5 µg/mL | 10 µg/mL | > 25 | 1.2 µg/mL | 4.6 µg/mL
FC(F)(F)c1ccc(Sc2cc3ccccc3[n+](CCCCCC3CCCCC3)c2)cc1.[I-] | 2.5 µg/mL | 0.6 µg/mL | 2.5 µg/mL | 2.5 µg/mL | 10 µg/mL | 2.5 µg/mL | 0.3 µg/mL | 1.7 µg/mL | 0.6 µg/mL | > 20 µg/mL | 0.8 µg/mL | Non-toxic | 5 µg/mL | 10 µg/mL | > 33 | 1.3 µg/mL | 4.7 µg/mL

Now from value to compound, other results behind:

MIC [1] | MIC [4] | MIC [5] | MIC [8] | MIC [9] | SMILES | MFC [1] | IC50 [2] | IC50 [3] | MFC [4] | MFC [5] | IC50 [6] | Activity [7] | MFC [8] | MFC [9] | selectivity ratio [10] | IC50 [11] | IC50 [12]
> 20 µg/mL | 10 µg/mL | 20 µg/mL |  |  | Fc1cccc(Sc2cc3ccccc3[n+](CCCCCc3ccccc3)c2)c1.[I-] | > 20 µg/mL | 7 µg/mL | 5 µg/mL | > 20 µg/mL | > 20 µg/mL | > 20 µg/mL | Non-toxic |  |  |  |  | 
20 µg/mL | 10 µg/mL | 10 µg/mL |  |  | Brc1ccc(Sc2cc3ccccc3[n+](CCCCCc3ccccc3)c2)cc1.[I-] | > 20 µg/mL | 2 µg/mL | 3.5 µg/mL | 10 µg/mL | > 20 µg/mL | 8.5 µg/mL | Non-toxic |  |  |  |  | 
> 20 µg/mL | 5 µg/mL | > 20 µg/mL |  |  | FC(F)(F)c1ccccc1Sc1cc2ccccc2[n+](CCCCCc2ccccc2)c1.[I-] | > 20 µg/mL | 2.2 µg/mL | 6.9 µg/mL | 10 µg/mL | > 20 µg/mL | 12 µg/mL | Non-toxic |  |  |  |  | 
20 µg/mL | 1.3 µg/mL | 20 µg/mL | 5 µg/mL | 20 µg/mL | N#Cc1cccc(Sc2cc3ccccc3[n+](CCCCCC3CCCCC3)c2)c1.[I-] | 20 µg/mL | 0.7 µg/mL | 19 µg/mL | 5 µg/mL | > 20 µg/mL | 6.7 µg/mL | Non-toxic | 10 µg/mL | 20 µg/mL | > 14 | 1.4 µg/mL | 13 µg/mL
